# Laboratory results published in PubChem BioAssay.
# Values without a mark were called inactive.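 How the source made its calls, unless noted: active means viability at or below 30% in both replicate assays; inconclusive means viability at or below 30% in just one of the two assays; inactive means the rest.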
# Assay: SK-BR-3 cell growth inhibitors, pilot screen, 24 h, human (AID 572;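 active means viability at or below 10% of carrier control in both of two separate runs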;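 further: compound exposure lasted between 18 and 24 h rather than exactly 24 h; 100% = carrier-treated control wells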)
# Details: SK-BR-3 viability, CellTiter-Glo luminescence, at 10 µM, hits give low values
row,SMILES,viability [%]
1,CS(=O)(=O)c1ccc2nc(NC(=O)CCC(=O)c3cccs3)sc2c1,91
2,O=S(=O)(NCc1cn2ccsc2n1)c1ccc2c(c1)OCCO2,117
3,CC1(CC(=O)O)C(=O)N=C2C=CC=CN21 (configuration not stated),93
4,CCN(CC)S(=O)(=O)c1cccc(-c2nnc(SCC(N)=O)n2CCc2ccccc2)c1,102
5,CC1(C)Cc2noc(N)c2C(C)(C)N1O,121
6,CCOc1ccc(Cc2nn[nH]n2)cc1,86.5
7,CC(C)NC(=O)CSc1nnc(-c2ccc(C(C)(C)C)cc2)n1C,95
8,C=CCC(NCc1ccco1)c1ccc(OC)cc1OC (configuration not stated),96
9,CCN(c1cccc(C(F)(F)F)c1)S(=O)(=O)c1ccc2c(c1)CCN2C(=O)C1CC1,99
10,COc1ccc(OC)c(S(=O)(=O)N2CCC(C(=O)NCC3CCCO3)CC2)c1 (configuration not stated),101
11,Cn1c(COc2ccc(Cl)cc2)nnc1SCC(=O)NC1CCCCC1,77
12,CCN(c1c(C)n(C)n(-c2ccccc2)c1=O)S(C)(=O)=O,98.5
13,CCc1nc(N)c(C#N)c(-c2ccc(OC)c(OC)c2)c1C,98.5
14,CSCCC(NC(=O)c1occc1C)C(=O)O (configuration not stated),93.5
15,Cc1cccc(N2CCN(S(=O)(=O)c3ccc4c(c3)CCC(=O)N4)CC2C)c1 (configuration not stated),110
16,c1cnn(-c2cc(N3CCOCC3)ncn2)c1,70
17,Cc1cccc(NC(=O)COc2ccc(Br)cc2)n1,126
18,CCOC(=O)c1ccc(-c2c(C(=O)OCC)oc3cc(O)c(CC)cc3c2=O)o1,96.5
19,CC(C)NC(=O)CSCc1ccccc1Cl,96
20,O=C(CSc1n[nH]c(-c2cccs2)n1)N1CCN(S(=O)(=O)c2ccccc2)CC1,80.5
21,O=S(=O)(c1ccc2ccccc2c1)N1CCCCC1,102
22,C=CCn1c(CC#N)nnc1N1CCOCC1,90.5
23,COc1ccc(OC)c(C2=NOC(C(=O)Nc3cccnc3)C2)c1 (configuration not stated),78.5

# Assay: HUVEC growth inhibition – cell-based, human, primary screen (AID 575);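 further: 100% = median of untreated cell wells with 0.1% DMSO on each plate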
# Details: HUVEC proliferation, CellTiter-Glo luminescence, 72 h; at 10 µM; hits give low values
# Procedure, shortened: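 Timing: 72 h treatment at 37 °C; material: HUVEC primary cells; technique: CellTiter-Glo luminescence measuring cellular ATP; controls: vehicle and MePR control wells; measure: percent of median DMSO-control luminescence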
row,SMILES,viability [%]
1,CCn1c(SCC(=O)Nc2nnc(C)s2)nnc1-c1ccncc1,107
2,O=C1CN(Cc2ccccc2)C(=NCc2ccco2)S1,97.7
3,COc1ccc(NC(=O)c2cc(C(C)C)on2)c(OC)c1,79.5
4,COc1ccc(N2CCN(CCCNC(=O)C3(S(=O)(=O)c4ccc(Cl)cc4)CC3)CC2)cc1,87.2
5,O=c1oc2ccccc2c2c1ncn2-c1ccccc1,90.4
6,O=C(Cn1ncc2ccccc21)N1CCN(c2cccc(C(F)(F)F)c2)CC1,93.4
7,O=C(NCc1ccccn1)c1cccs1,92.4
8,O=C(NC1CCCC1)C1CC1c1ccccc1 (configuration not stated),93.9
9,CCNc1nc(N2CCOCC2)nc(N(c2ccccc2)c2ccccc2)n1,62.2
10,Cc1ccc(S(=O)(=O)N(C)Cc2cc3ccccc3[nH]c2=O)cc1,111
11,COc1ccc(S(=O)(=O)N2CCN(CC(=O)Nc3ccc(C)c(F)c3)CC2)cc1,86.4
12,CC(C)(C)C(=O)/C=C(\N)c1ccccn1,119
13,O=c1c2cc(N3CCOCC3)ccc2[nH]c(=S)n1CCCN1CCCCC1,84.9
14,O=C(CC1CCS(=O)(=O)C1)Nc1ccc[nH]c1=O (configuration not stated),88.1
15,CCC(=O)c1ccc(OC(=O)c2ccc(Br)o2)cc1,98
16,CC1CCN(CCn2c(=S)[nH]c3ncccc3c2=O)CC1,78.6
17,CC(C)CC(=O)CN1C(=O)C2(OCCO2)c2ccccc21,101
18,CS(=O)(=O)c1ccc2nc(NC(=O)CCC(=O)c3cccs3)sc2c1,87.5
19,O=S(=O)(NCc1cn2ccsc2n1)c1ccc2c(c1)OCCO2,96.4
20,CC1(CC(=O)O)C(=O)N=C2C=CC=CN21 (configuration not stated),97.9
21,CCN(CC)S(=O)(=O)c1cccc(-c2nnc(SCC(N)=O)n2CCc2ccccc2)c1,91
22,CC1(C)Cc2noc(N)c2C(C)(C)N1O,89.5
23,CCOc1ccc(Cc2nn[nH]n2)cc1,108
24,CC(C)NC(=O)CSc1nnc(-c2ccc(C(C)(C)C)cc2)n1C,71.5
